From ChEMBL document CHEMBL6134795, “Mannich reaction mediated derivatization of chromones and their biological evaluations as putative multipotent ligands for the treatment of Alzheimer's disease” (RSC Med Chem, 2024) come the findings set out here.

In general, pIC50 refers to the IC50 on a negative log10 scale, so that one unit is a factor of ten. A word on the inhibition: it is how much of the control response was suppressed.

In data set [1] the target is T1, Cholinesterase (Homo sapiens, UniProt P06276). In words: Inhibition of BuChE (unknown origin). In short, it runs like this:
(§1)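 Ellman method as for AChE, using butyrylcholinesterase with BTCI as substrate. Enzyme and compound preincubated 30 min at 37 °C in a CO2 incubator, then DTNB and BTCI added; absorbance read at 417 nm. Screening at 20 μM as % inhibition; IC50 for compounds exceeding 50% inhibition at 20 μM. Triplicate.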

Data set [2] has as its target T2, Acetylcholinesterase (Homo sapiens, UniProt P22303). In words: Inhibition of AChE (unknown origin). The essentials: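 Recombinant AChE (0.5 U ml-1) preincubated with compound for 30 min at 37 °C in a CO2 incubator. DTNB and acetylthiocholine substrate (AChSI) then added, and absorbance read at 417 nm. Screening at 20 μM as % inhibition; IC50 determined for compounds giving over 50% inhibition at 20 μM. Run in triplicate.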

Data set [3] concerns the target T3, Amine oxidase [flavin-containing] B (Homo sapiens, UniProt P27338).
T3 sequence (P27338 whole entry): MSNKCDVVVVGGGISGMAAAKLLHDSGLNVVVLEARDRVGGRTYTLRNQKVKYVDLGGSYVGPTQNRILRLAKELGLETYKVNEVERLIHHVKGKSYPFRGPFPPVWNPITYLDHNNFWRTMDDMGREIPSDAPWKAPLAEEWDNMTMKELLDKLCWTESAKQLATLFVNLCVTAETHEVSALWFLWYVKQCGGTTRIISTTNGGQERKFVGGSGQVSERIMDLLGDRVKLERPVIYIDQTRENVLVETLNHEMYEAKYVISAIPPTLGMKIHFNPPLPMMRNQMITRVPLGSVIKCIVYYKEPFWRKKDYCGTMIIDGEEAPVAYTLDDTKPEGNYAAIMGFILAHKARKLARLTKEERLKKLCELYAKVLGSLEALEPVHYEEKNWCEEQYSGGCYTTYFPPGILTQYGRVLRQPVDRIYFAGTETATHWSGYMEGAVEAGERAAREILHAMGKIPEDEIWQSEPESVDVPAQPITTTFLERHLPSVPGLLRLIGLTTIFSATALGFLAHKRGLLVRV
Kind of data set: Inhibition of MAO-B (unknown origin).

Data set [4] concerns SH-SY5Y. Kind of data set: Neuroprotective activity against 6-OHDA-induced cytotoxicity in human SH-SY5Y cells assessed as cell viability at 1 uM incubated for 24 hrs followed by exposure to 6-OHDA by MTT assay relative to control. It counts as functional. The note with it: read-out: Activity. The essentials:
(§2)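 SH-SY5Y cells treated with compound (1, 5, 25 μM) and challenged with 6-OHDA; cultured 24 h at 37 °C under humidified 5% CO2. Viability measured by MTT as formazan absorbance at 594 nm and expressed relative to control.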
For orientation: Formazan colour is commonly taken as a measure of viable cells.

Data set [5] relates to SH-SY5Y. Kind of data set: Cytotoxicity against human SH-SY5Y cells assessed as cell viability at 5 uM by MTT assay relative to control. The class given is functional. The note with it: read-out: Activity. In short, it runs like this:
(§3)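 SH-SY5Y cells (DMEM/F-12 with 10% FBS, 1% horse serum, 1% penicillin) preincubated 24 h with compound at 1, 5 or 25 μM; MTT converted to formazan, solubilised in DMSO, absorbance read at 595 nm; viability expressed as percentage of untreated control.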

In data set [6] the target is T3, Amine oxidase [flavin-containing] B. In words: Inhibition of recombinant MAO-B (unknown origin) preincubated for 30 mins followed substrate addition by Amplex Red reagent based fluorescence analysis.
For data set [7], the target named is T2, Acetylcholinesterase. Kind of data set: Reversible inhibition of AChE (unknown origin) assessed as residual activity at 100 times IC50 incubated for 30 mins by dilution method relative to control. The essentials:
(§4)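 Samples then diluted 100-fold with substrate, giving final inhibitor levels of 0.1× and 1× IC50. Recovered activity measured relative to control; triplicate.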

The test system of data set [8] is SH-SY5Y. Kind of data set: Inhibition of ROS production in human SH-SY5Y cells assessed as intracellular ROS level at 5 uM incubated for 24 hrs by DCF-DA staining based fluorescence analysis relative to control. The class given is functional. In short, it runs like this: (§5)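 Cultured SH-SY5Y cells exposed to compound (1, 5, 25 μM) for 24 h; intracellular ROS detected with DCF-DA, which is converted to fluorescent 2,7-DCF, read at ex 478/em 518 nm. Inhibition is expressed relative to control. Mean ± SD of triplicate or more independent experiments.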

In data set [9] the target is T1, Cholinesterase. Kind of data set: Inhibition of recombinant BuChE (unknown origin) using BTCI as substrate at 20 uM preincubated for 30 mins followed by substrate addition by TECAN multiplate reader analysis relative to control. The essentials: as §1
Data set [10] has as its target T2, Acetylcholinesterase. In words: Reversible inhibition of AChE (unknown origin) assessed as residual activity at 10 times IC50 incubated for 30 mins by dilution method relative to control. In short, it runs like this:
as §4

Data set [11] has as its target T3, Amine oxidase [flavin-containing] B. In words: Reversible inhibition of MAO-B (unknown origin) assessed as residual activity at 1 times IC50 incubated for 30 mins by dilution method relative to control. The note with it: 0.5 h.
In data set [12] the test system is SH-SY5Y. In words: Inhibition of ROS production in human SH-SY5Y cells assessed as intracellular ROS level at 25 uM incubated for 24 hrs by DCF-DA staining based fluorescence analysis relative to control. The class given is functional. In short, it runs like this: as §5
The target of data set [13] is Amyloid-beta precursor protein (Homo sapiens) (UniProt P05067). Kind of data set: Inhibition of self-induced amyloid beta (1 to 42 residues) (unknown origin) aggregation at 20 uM incubated at 48 hrs by fluorimetry-based thioflavin T assay. The essentials:
(§6)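 Aβ1-42 pretreated with HFIP (1 mg mL−1) and dried, then incubated with compound (20 μM) at 37 °C for 24 h; an aliquot transferred and incubated further to 48 h. Glycine–NaOH buffer pH 8.0 with 5 μM ThT added; fluorescence read at 440–485 nm. % inhibition calculated against the Aβ-only control taken as 0%.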

Data set [14] addresses T2, Acetylcholinesterase. Kind of data set: Reversible inhibition of AChE (unknown origin) assessed as residual activity at 1 times IC50 incubated for 30 mins by dilution method relative to control. In short, it runs like this:
as §4

Data set [15] deals with Amyloid-beta precursor protein (Homo sapiens) (UniProt P05067). In words: Inhibition of self-induced amyloid beta (1 to 42 residues) (unknown origin) aggregation at 20 uM incubated at 24 hrs by fluorimetry-based thioflavin T assay. The essentials: as §6
Data set [16] deals with T3, Amine oxidase [flavin-containing] B. In words: Reversible inhibition of MAO-B (unknown origin) assessed as residual activity at 100 times IC50 incubated for 30 mins by dilution method relative to control. The note with it: 0.5 h.
Data set [17] relates to SH-SY5Y. In words: Cytotoxicity against human SH-SY5Y cells assessed as cell viability at 25 uM by MTT assay relative to control. It counts as functional. The conditions noted are these: read-out: Activity. The essentials: as §3
In data set [18] the test system is SH-SY5Y. In words: Inhibition of ROS production in human SH-SY5Y cells assessed as intracellular ROS level at 1 uM incubated for 24 hrs by DCF-DA staining based fluorescence analysis relative to control. It counts as functional. The essentials:
as §5

In data set [19] the target is T3, Amine oxidase [flavin-containing] B. In words: Reversible inhibition of MAO-B (unknown origin) assessed as residual activity at 10 times IC50 incubated for 30 mins by dilution method relative to control. The note with it: 0.5 h.
For data set [20] the target is unchanged. Kind of data set: Reversible inhibition of MAO-B (unknown origin) assessed as residual activity at 0.1 times IC50 incubated for 30 mins by dilution method relative to control. The note with it: 0.5 h.
The target of data set [21] is T1, Cholinesterase. Kind of data set: Inhibition of recombinant BuChE (unknown origin) using BTCI as substrate preincubated for 30 mins followed by substrate addition by TECAN multiplate reader analysis. In short, it runs like this: as §1
Data set [22] has as its system SH-SY5Y. In words: Cytotoxicity against human SH-SY5Y cells assessed as reduction in cell viability at 1 to 25 uM by MTT assay. The note with it: dose 1-25 µM. It counts as functional, cell-based. In short, it runs like this: as §3
The target of data set [23] is T3, Amine oxidase [flavin-containing] B. Kind of data set: Inhibition of recombinant MAO-B (unknown origin) at 20 uM preincubated for 30 mins followed substrate addition by Amplex Red reagent based fluorescence analysis relative to control. In short, it runs like this:
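Recombinant MAO enzyme preincubated with compound 30 min at 37 °C; substrate, HRP and Amplex Red working solution then added; H2O2 formation read at 37 °C by fluorescence, ex 545/em 590 nm. Screening at 20 μM as % inhibition versus control; IC50 only for compounds above 50% inhibition at 20 μM; triplicate (n = 3).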

Data set [24] deals with T2, Acetylcholinesterase. In words: Reversible inhibition of AChE (unknown origin) assessed as residual activity at 0.1 times IC50 incubated for 30 mins by dilution method relative to control. In short, it runs like this: as §4
Data set [25] deals with SH-SY5Y. Kind of data set: Cytotoxicity against human SH-SY5Y cells assessed as cell viability at 1 uM by MTT assay relative to control. The class given is functional. The conditions noted are these: read-out: Activity. In short, it runs like this:
as §3

For data set [26], the system named is SH-SY5Y. Kind of data set: Neuroprotective activity against 6-OHDA-induced cytotoxicity in human SH-SY5Y cells assessed as cell viability at 5 uM incubated for 24 hrs followed by exposure to 6-OHDA by MTT assay relative to control. It counts as functional. The note with it: read-out: Activity. The essentials:
as §2

Data set [27] concerns SH-SY5Y. Kind of data set: Neuroprotective activity against 6-OHDA-induced cytotoxicity in human SH-SY5Y cells assessed as cell viability at 25 uM incubated for 24 hrs followed by exposure to 6-OHDA by MTT assay relative to control. It counts as functional. The note with it: read-out: Activity. The essentials: as §2

Structures are written as SMILES. pIC50: −log10 of the molar value.

T2 sequence (P22303 whole entry): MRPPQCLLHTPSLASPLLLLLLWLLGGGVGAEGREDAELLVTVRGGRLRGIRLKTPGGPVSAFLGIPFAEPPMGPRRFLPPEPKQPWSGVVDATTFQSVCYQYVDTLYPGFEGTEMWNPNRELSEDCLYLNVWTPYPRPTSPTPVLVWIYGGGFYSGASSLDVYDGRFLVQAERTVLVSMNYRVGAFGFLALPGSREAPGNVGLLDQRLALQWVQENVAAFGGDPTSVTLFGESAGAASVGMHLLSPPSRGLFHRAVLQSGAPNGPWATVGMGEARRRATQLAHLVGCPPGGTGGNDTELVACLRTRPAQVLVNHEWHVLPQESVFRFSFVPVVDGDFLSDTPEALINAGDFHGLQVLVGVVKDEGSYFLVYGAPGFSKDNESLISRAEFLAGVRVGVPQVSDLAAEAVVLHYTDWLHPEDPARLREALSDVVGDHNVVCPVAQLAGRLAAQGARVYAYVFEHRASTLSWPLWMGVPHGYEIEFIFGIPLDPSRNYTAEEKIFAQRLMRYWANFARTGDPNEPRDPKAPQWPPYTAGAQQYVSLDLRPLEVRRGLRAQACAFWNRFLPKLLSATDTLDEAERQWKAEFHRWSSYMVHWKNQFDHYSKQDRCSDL
T1 sequence (P06276 whole entry): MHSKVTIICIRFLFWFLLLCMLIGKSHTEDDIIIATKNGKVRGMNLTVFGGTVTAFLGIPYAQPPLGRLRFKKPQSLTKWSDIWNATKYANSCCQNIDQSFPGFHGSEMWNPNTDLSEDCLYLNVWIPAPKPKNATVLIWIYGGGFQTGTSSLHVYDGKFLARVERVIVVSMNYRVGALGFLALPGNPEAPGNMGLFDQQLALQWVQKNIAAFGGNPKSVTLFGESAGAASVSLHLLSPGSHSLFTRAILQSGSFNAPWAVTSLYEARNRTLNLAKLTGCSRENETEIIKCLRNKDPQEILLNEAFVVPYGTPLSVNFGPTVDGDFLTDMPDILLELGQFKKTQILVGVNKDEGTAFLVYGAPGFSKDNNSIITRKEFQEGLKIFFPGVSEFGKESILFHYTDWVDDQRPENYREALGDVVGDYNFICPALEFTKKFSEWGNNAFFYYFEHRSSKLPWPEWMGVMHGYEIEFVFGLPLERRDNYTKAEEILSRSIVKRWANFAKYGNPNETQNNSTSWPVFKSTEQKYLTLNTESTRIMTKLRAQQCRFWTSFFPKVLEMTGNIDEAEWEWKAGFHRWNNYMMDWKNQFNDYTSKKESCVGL
Sequence of Amyloid-beta precursor protein (Homo sapiens) (P05067 whole entry, the tested form may be a part): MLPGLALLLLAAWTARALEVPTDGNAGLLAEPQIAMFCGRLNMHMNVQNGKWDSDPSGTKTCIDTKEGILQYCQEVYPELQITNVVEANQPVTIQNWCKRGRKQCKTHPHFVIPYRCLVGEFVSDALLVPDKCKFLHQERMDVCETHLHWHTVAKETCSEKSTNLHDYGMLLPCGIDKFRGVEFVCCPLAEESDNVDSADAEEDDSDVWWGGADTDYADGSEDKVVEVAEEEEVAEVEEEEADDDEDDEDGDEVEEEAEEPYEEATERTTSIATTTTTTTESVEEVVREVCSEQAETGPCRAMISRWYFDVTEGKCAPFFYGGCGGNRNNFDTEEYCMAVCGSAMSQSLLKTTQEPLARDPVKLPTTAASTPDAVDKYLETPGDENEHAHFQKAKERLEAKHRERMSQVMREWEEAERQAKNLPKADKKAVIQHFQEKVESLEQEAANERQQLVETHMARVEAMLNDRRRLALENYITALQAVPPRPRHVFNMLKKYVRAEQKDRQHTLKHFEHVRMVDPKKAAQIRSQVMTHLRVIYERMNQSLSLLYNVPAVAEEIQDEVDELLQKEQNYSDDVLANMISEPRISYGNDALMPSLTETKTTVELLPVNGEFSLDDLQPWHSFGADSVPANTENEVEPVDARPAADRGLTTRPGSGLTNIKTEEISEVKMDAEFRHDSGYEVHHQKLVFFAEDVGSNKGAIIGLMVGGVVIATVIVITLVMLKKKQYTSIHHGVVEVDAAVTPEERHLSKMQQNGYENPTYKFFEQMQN

`O=C(NCCC1CCN(Cc2ccccc2)CC1)c1coc2cc(OCc3ccccc3)ccc2c1=O`: the results for the pIC50 (at Cholinesterase [1]; at Acetylcholinesterase [2]; in [3]) were 5.28, 6.43 and 6.57, respectively.
Turning to `C#CCOc1c(CN2CCCCC2)cc(-c2cc(=O)c3ccccc3o2)cc1OC`, the viability at 1 µM came out at 51.9% in the data set with SH-SY5Y [4] and 97.1% in the data set with SH-SY5Y [25]. Also, the viability at 5 µM in the data set with SH-SY5Y [5] amounted to 94.4%; in the data set with SH-SY5Y [26] it was 49.4%. For the same compound, the pIC50 in data set [6] is 4.71; at Cholinesterase [21], 5.71. In addition, the Activity at Acetylcholinesterase [7] turned out to be 25.3%; at Acetylcholinesterase [10], 33.1%; in data set [11], 58.9%; at Acetylcholinesterase [14], 47.2%; in data set [16] it was 14%; in data set [19], 32.6%. Also, the Activity in data set [20] was 76.3%; in the data set with SH-SY5Y [22] it was “Not toxic”; on Acetylcholinesterase [24] it was 71.3%. Further, the inhibition at 5 µM in the data set with SH-SY5Y [8] was found to be 51%. Further, the inhibition at Cholinesterase [9] worked out at 89.9%; in data set [13], 28.5%; in data set [15], 22.4%. Moreover, the inhibition at 25 µM in the data set on SH-SY5Y [12] was 47%. Also, the figures for the viability at 25 µM in the data set with SH-SY5Y [17] and with SH-SY5Y [27] were 91.9% and 46.9%, respectively. Moreover, the inhibition at 1 µM in the data set with SH-SY5Y [18] amounted to 82.8%. Also, the inhibition at 20 µM in data set [23] is 50.8%.
